Assay outcomes as filed in PubChem BioAssay.
T cruzi growth-1 = blocks T. cruzi growth in NIH3T3 culture; T. cruzi beta-gal in NIH3T3, GalScreen luminescence, 90 h; inhibition, % at 8.34 µM; hit rate 5.9% among 77,000; AID 624255;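 active = mean inhibition above about 93%, with at least 55% of replicates each passing it, limit read from the data, passing the limit was not always enough; inconclusive = only one of those two conditions holds; inactive = neither condition holds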
IDH1 R132H inh = blocks human IDH1 R132H reductase activity; inhibition, % at 10 µM; hit rate 0.18% among 70,000; diaphorase/resazurin fluorescence, 60 min; O75874; AID 624101; in the data active = inhibition above about 34%; inconclusive = no clear call, values can overlap the other calls; inactive = below about 11%
GASC1 inh = KDM4C (human) demethylase inhibition; hit rate 0.15% among 96,000; inhibition, % at 12.5 µM; AID 720574; Q9H3R0; GST-KDM4C 2-372, H3K9me3 peptide, LANCE TR-FRET;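 active = mean replicate inhibition above about 25%, with at least 55% of replicates also reaching it, limit read from the data, passing the limit was not always enough; inconclusive = only one of those two conditions met; inactive = neither condition met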
Target sequence (Q9H3R0 2-372 limits assumed): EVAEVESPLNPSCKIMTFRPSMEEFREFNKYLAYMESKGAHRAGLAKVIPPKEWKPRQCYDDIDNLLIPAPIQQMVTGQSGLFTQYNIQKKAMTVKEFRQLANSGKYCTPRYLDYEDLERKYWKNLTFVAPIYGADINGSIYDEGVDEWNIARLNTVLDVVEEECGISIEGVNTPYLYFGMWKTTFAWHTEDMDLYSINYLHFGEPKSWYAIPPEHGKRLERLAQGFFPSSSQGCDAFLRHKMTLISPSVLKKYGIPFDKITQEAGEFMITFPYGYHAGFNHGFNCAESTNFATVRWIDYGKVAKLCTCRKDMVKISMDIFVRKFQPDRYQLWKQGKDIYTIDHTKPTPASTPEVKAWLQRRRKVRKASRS
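Assay system: GST-GASC-1 enzyme fragment 2-372 | Amount: 10 nM enzyme | Medium: HEPES buffer, pH 7.5, plus ascorbate | Reagent: H3K9me3 peptide substrate, Fe(II), 2-oxoglutarate | Doses: Single-point compound screen | Incubation: 30 min demethylation and 1 h detection at room temperature | Measured by: LANCE TR-FRET, excitation 340 nm, emissions 618 and 671 nm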
T cruzi growth-2 = Trypanosoma cruzi proliferation inhibition. shares compounds with T cruzi growth-1. T. cruzi beta-gal in NIH3T3, GalScreen luminescence, 90 h. inhibition, % at 8.35 µM. hit rate 72% among 5,600. AID 651739;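 active = mean replicate inhibition above about 95% and at least 55% of replicates individually reaching it, limit read from the data; inconclusive = only one of the two criteria is met; inactive = neither criterion is met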
T cruzi growth-3 = Trypanosoma cruzi proliferation inhibition | shares compounds with T cruzi growth-1 | T. cruzi beta-gal in NIH3T3, GalScreen luminescence, 90 h | inhibition, % at 2.09 µM | hit rate 21% among 5,600 | AID 651740;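 active = mean inhibition above about 95%, with at least 55% of replicates also reaching it, limit read from the data; inconclusive = meets just one of the two conditions; inactive = meets neither condition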
3T3 cytotox = kills mouse NIH/3T3 fibroblasts. shares compounds with T cruzi growth-1. NIH/3T3 viability, CellTiter-Glo ATP luminescence, 90 h. cytotoxicity (signal decrease), % at 8.35 µM. hit rate 14% among 5,600;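 active = mean signal decrease across replicates above about 35% based on untreated-well scatter, with enough replicates individually passing, limit read from the data; inconclusive = no rule stated though some were filed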
NIH3T3 tox 2 = cytotoxicity in mouse NIH/3T3 fibroblasts; shares compounds with T cruzi growth-1; NIH/3T3 viability, CellTiter-Glo ATP luminescence, 90 h; inhibition, % at 24.9 µM; hit rate 56% among 5,600; AID 651744;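 active = mean loss of cell viability signal at or above a set limit, and enough replicates individually reaching it; inconclusive = meets only the mean limit or only the replicate share; inactive = meets neither condition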
Of the large screens only hits and unclear results are named; the others gave an inactive call (follow-up assays come after a bar, where shown). Many of the other results were omitted from the sample, so hits are more common in it than they were.

CO[C@@H](CN(C)S(=O)(=O)c1cccc(Cl)c1)[C@@H](C)CN([C@H](C)CO)S(=O)(=O)c1cccc(Cl)c1	none
CCC(=O)N(C)C[C@@H]1Oc2cc(-c3cccc(OC)c3)ccc2S(=O)(=O)N([C@@H](C)CO)C[C@H]1C	none
CCn1c(SCC(=O)Nc2ccc(F)c(Cl)c2)nnc1-c1ccc(C(C)(C)C)cc1	none (no result: T cruzi growth-1, GASC1 inh)
Cc1ccc(-n2c(C)nnc2SCC(=O)Nc2cccc(C)c2C)cc1	none (no result: T cruzi growth-1, GASC1 inh)
Cc1ccc(OCC(=O)Nc2ccc3oc(-c4ccc(F)cc4)nc3c2)cc1C	none (no result: T cruzi growth-1, GASC1 inh)
C[C@@H]1CN([C@H](C)CO)S(=O)(=O)c2ccc(-c3ccc(F)cc3)cc2O[C@@H]1CN(C)Cc1cccc(F)c1	none (no result: IDH1 R132H inh)
O=C(c1ccccc1)N1CC[C@@H]2[C@H]1c1cc(C#Cc3ccccc3F)ccc1N[C@@H]2CO	T cruzi growth-1 103.9 (no result: IDH1 R132H inh) | T cruzi growth-2 111.7 | T cruzi growth-3 inactive | 3T3 cytotox inactive | NIH3T3 tox 2 inactive
C[C@@H]1CCCCO[C@@H](CN(C)C(=O)NC2CCCCC2)[C@H](C)CN([C@@H](C)CO)C(=O)c2cc(NC(=O)Nc3cccc4ccccc34)ccc2O1	none
CCCC#Cc1ccc2c(c1)O[C@@H](CN(C)S(C)(=O)=O)[C@@H](C)CN([C@@H](C)CO)S2(=O)=O	T cruzi growth-1 101 | T cruzi growth-2 inconclusive | T cruzi growth-3 inconclusive | 3T3 cytotox inactive | NIH3T3 tox 2 58
CO[C@@H]1CN(C)C(=O)c2ccc(NS(=O)(=O)c3ccccc3)cc2OC[C@@H](C)N(Cc2cccnc2)C[C@H]1C	none
C[C@H]1CN([C@@H](C)CO)C(=O)Cc2cc(NC(=O)C3CC3)ccc2O[C@@H]1CN(C)Cc1ccc(Cl)c(Cl)c1	none
C[C@@H]1CN([C@@H](C)CO)C(=O)c2cc(NC(=O)Nc3cccc4ccccc34)ccc2O[C@@H](C)CCCCO[C@H]1CN(C)C(=O)C1CCCCC1	none (no result: IDH1 R132H inh)
COc1ccc(C#Cc2ccc3c(c2)[C@@H]2[C@@H](CCN2C(=O)c2cnccn2)[C@@H](CO)N3)cc1	none (no result: IDH1 R132H inh)
C[C@H]1CN([C@@H](C)CO)C(=O)c2cccc(NC(=O)Nc3ccc(F)cc3)c2O[C@H]1CN(C)S(=O)(=O)c1cccs1	none
Cc1ccc(S(=O)(=O)Nc2ccc3c(c2)C(=O)N([C@H](C)CO)C[C@H](C)[C@H](CN(C)C(=O)Nc2ccc(C(F)(F)F)cc2)OCCCC[C@H](C)O3)cc1	T cruzi growth-1 100.6 (no result: IDH1 R132H inh) | T cruzi growth-2 100.6 | T cruzi growth-3 115.8 | 3T3 cytotox inactive | NIH3T3 tox 2 inactive
Cc1ccccc1S(=O)(=O)N1CCCCN2[C@H](CO)[C@H](c3ccc(-c4cccc(F)c4)cc3)[C@@H]2C1	none (no result: IDH1 R132H inh)
C[C@@H]1CN([C@@H](C)CO)S(=O)(=O)c2ccc(C#Cc3ccc(F)cc3)cc2O[C@H]1CN(C)S(=O)(=O)c1ccc(F)cc1	T cruzi growth-1 115.1 (no result: IDH1 R132H inh) | T cruzi growth-2 103.3 | T cruzi growth-3 116.0 | 3T3 cytotox inconclusive | NIH3T3 tox 2 55.3
Cc1ccc(-c2ccc3c(c2)O[C@H](CN(C)C(=O)Nc2ccc(F)cc2)[C@H](C)CN([C@@H](C)CO)S3(=O)=O)cc1	T cruzi growth-1 119.2 | T cruzi growth-2 96.7 | T cruzi growth-3 inactive | 3T3 cytotox inactive | NIH3T3 tox 2 inactive
COc1ccc(NC(=O)Cn2c(=O)n(-c3ccc(Cl)cc3)c(=O)c3c4c(sc32)CCCC4)cc1	none (no result: T cruzi growth-1, GASC1 inh)
C[C@@H]1CCCCO[C@@H](CN(C)C(=O)Nc2ccc(C(F)(F)F)cc2)[C@H](C)CN([C@H](C)CO)C(=O)c2cc(NC(=O)Cc3ccccc3)ccc2O1	T cruzi growth-1 inconclusive (no result: IDH1 R132H inh) | T cruzi growth-2 106 | T cruzi growth-3 104 | 3T3 cytotox inactive | NIH3T3 tox 2 inactive
CO[C@H]1CN(C)C(=O)c2ccc(NC(=O)CC(F)(F)F)cc2OC[C@@H](C)N(C(=O)C2CCCCC2)C[C@@H]1C	none (no result: T cruzi growth-1, IDH1 R132H inh)
CCCC#Cc1ccc([C@H]2[C@@H](CO)N3CCCCN(S(=O)(=O)c4ccccc4C)C[C@@H]23)cc1	T cruzi growth-1 108 (no result: IDH1 R132H inh) | T cruzi growth-2 100 | T cruzi growth-3 inactive | 3T3 cytotox inactive | NIH3T3 tox 2 inactive
COc1cc(NC(=O)CCC(=O)O)ccc1NC(C)=O	none (no result: T cruzi growth-1, GASC1 inh)
O=C(NO)c1cccc(C(=O)N/N=C/C2=CCCCC2)c1	none (no result: T cruzi growth-1, GASC1 inh)
